Experimental findings from ChEMBL document CHEMBL5380787, “Optimized M24B Aminopeptidase Inhibitors for CARD8 Inflammasome Activation” (J Med Chem, 2023) are described below.

One series relates to HEK-293T. Kind of series: Induction of pyroptosis in human HEK293T cells expressing CASP1 and GSDMD cotransfected with dTAG-CARD8ZUC and CARD8 FIIND S297A assessed as destabilization of DPP9-CARD8 ternary complex by measuring LDH release at 20 uM incubated for 6 hrs in presence of dTAG13. The format is functional, cell-based.
The next series concerns RAW264.7. Briefly: Induction of pyroptosis in mouse RAW264.7 cells expressing NLRP1B allele 1 assessed as LDH release at 20 uM incubated for 24 hrs. It is filed as functional, cell-based. Put shortly:
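RAW264.7 cells, grown in DMEM with 10% FBS, plated at 5 × 10^5 cells/well and exposed to 20 μM compound for 24 h. Supernatant LDH was measured relative to a Triton X-100 lysis control; lysates were immunoblotted for GSDMD cleavage. n = 3.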
For orientation: LDH in the medium is a marker of cell lysis.

A short description of series [1]: Stability in human MV4-11 cells assessed as retention time of parent compound incubated for 24 hrs by LC/MS analysis. It is filed as ADME, cell-based. The following applies: mv4-11, 24 h. In outline:
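Compound was held in MV4;11 conditioned medium for 24 h at 37 °C, then LC/MS was run, recording the retention times of the parent ester and its free acid.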

Series [2] deals with MV4-11. Briefly: Induction of cell death in human MV4-11 cells assessed as increase in PI uptake at 6.25 uM incubated for 6 hrs by PI staining based fluorescence analysis. It is filed as functional. In outline: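 PI flux assay. 2 × 10^4 MV4;11 (WT, CARD8−/− or CASP1−/−) or OCI-AML2 cells in RPMI were given compound at 6.25 μM plus PI at 10 μM final. Fluorescence (Ex/Em 535/617 nm) was read every 5 min at 37 °C for 6 h, baseline-corrected to DMSO and normalized to the maximum response. n = 3.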

For series [3], the system named is OCI-AML2. Kind of series: Induction of pyroptosis in CARD8 knockout human OCI-AML2 cells assessed as LDH release at 20 uM incubated for 24 hrs. It is filed as functional, cell-based. In outline:
(§1)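 Cells (MV4;11, OCI-AML2 or THP-1; WT or the knockout named) plated at 5 × 10^5 cells/well and exposed to 20 μM compound for 24 h. LDH in the supernatant was measured relative to a Triton X-100 lysis control. For immunoblots, cells were washed in PBS, sonicated, protein-normalized, run on SDS-PAGE and probed for GSDMD cleavage. n = 3.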

Another series has as its target Xaa-Pro aminopeptidase 1 (Homo sapiens, UniProt Q9NQW7). Kind of series: Inhibition of 6-His tagged XPNPEP1 (unknown origin) expressed in Escherichia coli Rosetta DE3 cells using H-Lys(abz)-Pro-Pro-pNA as substrate at 20 uM incubated for 60 mins by fluorescence based analysis relative to control. In outline: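 His6-tagged XPNPEP1 was expressed in E. coli Rosetta DE3 (IPTG, 16 h, 37 °C) and purified on TALON resin. Enzyme at 3.5 nM was exposed to compound, then H-Lys(abz)-Pro-Pro-pNA was added at 100 μM final. Fluorescence (Ex/Em 320/410) was followed for 60 min. Single-point inhibition used 20 μM; IC50 as mean ± SEM of three biological replicates.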

Series [4] has as its system THP-1. Briefly: Induction of pyroptosis in CARD8 knockout human THP-1 cells harboring dox-inducible […] E274R mutant assessed as cell death by measuring LDH release at 20 uM pretreated with doxycycline for 16 hrs followed by compound addition and measured after 6 hrs. The format is functional, cell-based. In outline:
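CARD8−/− THP-1 cells carrying a doxycycline-inducible CARD8 E274R mutant were exposed or not to DOX at 100 ng/mL for 16 h. Compound was then added at 20 μM for 6 h, followed by LDH release and immunoblot analysis.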

Series [5] relates to OCI-AML2. Kind of series: Induction of pyroptosis in human OCI-AML2 cells assessed as GSDMD cleavage at 20 uM incubated for 24 hrs by immunoblot analysis. The format is functional, cell-based. In outline: as §1
In general terms: In western blotting, separated proteins are transferred to a membrane and probed.

In series [6] the test system is THP-1. Briefly: Induction of pyroptosis in human THP-1 cells assessed as GSDMD cleavage at 20 uM incubated for 24 hrs by immunoblot analysis. It is filed as functional, cell-based. Put shortly:
as §1

Series [7] has as its target T1, Xaa-Pro dipeptidase (Homo sapiens) (UniProt P12955).
T1 sequence (whole entry): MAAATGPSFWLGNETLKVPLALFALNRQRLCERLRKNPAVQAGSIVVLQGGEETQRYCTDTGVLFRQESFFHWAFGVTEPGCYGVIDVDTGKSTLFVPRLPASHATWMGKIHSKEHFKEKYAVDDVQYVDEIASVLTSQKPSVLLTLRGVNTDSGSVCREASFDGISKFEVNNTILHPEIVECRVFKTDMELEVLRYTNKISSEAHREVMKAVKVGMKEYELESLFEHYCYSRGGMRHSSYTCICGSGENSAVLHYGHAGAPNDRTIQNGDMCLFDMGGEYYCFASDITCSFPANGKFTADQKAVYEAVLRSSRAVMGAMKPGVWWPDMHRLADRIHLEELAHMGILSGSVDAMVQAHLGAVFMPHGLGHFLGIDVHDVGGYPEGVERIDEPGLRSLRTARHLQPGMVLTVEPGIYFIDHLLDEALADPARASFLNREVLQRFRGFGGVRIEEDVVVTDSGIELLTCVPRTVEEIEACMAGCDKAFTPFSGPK
Briefly: Inhibition of recombinant human PEPD using Ala-Pro as substrate assessed as alanine release by measuring increase in fluorescense signal at 1 uM by fluorescence based analysis relative to control. In outline:
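Recombinant human PEPD at 50 nM was incubated with Ala-Pro at 40 μM final and compound. Released alanine was detected by coupled alanine transaminase/pyruvate oxidase conversion to H2O2 and resorufin fluorescence (Ex/Em 535/587 nm) at 25 °C.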

Series [8] concerns OCI-AML2. Kind of series: Induction of pyroptosis in human OCI-AML2 cells assessed as LDH release at 20 uM incubated for 24 hrs. It is filed as functional, cell-based. Put shortly: as §1
In series [9] the test system is THP-1. Kind of series: Induction of pyroptosis in DPP8/9 knockout human THP-1 cells assessed as LDH release at 20 uM incubated for 24 hrs. The format is functional, cell-based. Put shortly:
as §1

The test system of series [10] is MV4-11. Briefly: Cytotoxicity against human MV4-11 cells assessed as reduction in cell viability incubated for 24 hrs by celltiter-glo assay. It is filed as functional, cell-based. The conditions noted are these: MV4-11, 24 h. Put shortly: (§2)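 MV4;11 cells (WT or CASP1−/−), grown in RPMI 1640 with 10% FBS at 37 °C, 5% CO2, plated 2000 cells/well, dosed by pintool across 100 μM to 15.2 nM in three-fold steps for 24 h. Viability by CellTiter-Glo luminescence after 2 min shaking and 10 min at 25 °C. IC50 as mean ± SEM of three biological replicates.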
(Cellular ATP, detected with luciferase, serves as a proxy for viable cell number.)

The test system of the next series is BMDM. Briefly: Induction of pyroptosis in C57BL/6J mouse BMDM cells expressing NLRP1A and NLRP1B allele 2 assessed as LDH release at 20 uM incubated for 24 hrs. The format is functional, cell-based. In outline:
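Bone marrow cells from femurs and tibias of 7–12-week-old C57BL/6J mice were RBC-lysed and differentiated for 6 days at 37 °C in DMEM with 10% FBS and 15–20% L-cell medium, then replated. Cells were exposed to 20 μM compound for 24 h. Read-outs were LDH release against a lysis control and GSDMD immunoblot.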

Series [11] concerns MV4-11. Briefly: Cytotoxicity against CASP1 knockout human MV4-11 cells assessed as reduction in cell viability incubated for 24 hrs by celltiter-glo assay. It is filed as functional, cell-based. The following applies: MV4-11, 24 h. Put shortly: as §2
In series [12] the test system is MV4-11. Kind of series: Induction of pyroptosis in human MV4-11 cells assessed as LDH release at 20 uM incubated for 24 hrs. It is filed as functional, cell-based. Put shortly: as §1

Broadly, the inhibition is the drop in the measured response relative to a control, in per cent. One may read the IC50 as the concentration that inhibits the measured activity by half.

Calls of active or inactive are those of the source. The calls are words filed in the database; no cut-off is given here.

Sequence of Xaa-Pro aminopeptidase 1 (Q9NQW7 whole entry): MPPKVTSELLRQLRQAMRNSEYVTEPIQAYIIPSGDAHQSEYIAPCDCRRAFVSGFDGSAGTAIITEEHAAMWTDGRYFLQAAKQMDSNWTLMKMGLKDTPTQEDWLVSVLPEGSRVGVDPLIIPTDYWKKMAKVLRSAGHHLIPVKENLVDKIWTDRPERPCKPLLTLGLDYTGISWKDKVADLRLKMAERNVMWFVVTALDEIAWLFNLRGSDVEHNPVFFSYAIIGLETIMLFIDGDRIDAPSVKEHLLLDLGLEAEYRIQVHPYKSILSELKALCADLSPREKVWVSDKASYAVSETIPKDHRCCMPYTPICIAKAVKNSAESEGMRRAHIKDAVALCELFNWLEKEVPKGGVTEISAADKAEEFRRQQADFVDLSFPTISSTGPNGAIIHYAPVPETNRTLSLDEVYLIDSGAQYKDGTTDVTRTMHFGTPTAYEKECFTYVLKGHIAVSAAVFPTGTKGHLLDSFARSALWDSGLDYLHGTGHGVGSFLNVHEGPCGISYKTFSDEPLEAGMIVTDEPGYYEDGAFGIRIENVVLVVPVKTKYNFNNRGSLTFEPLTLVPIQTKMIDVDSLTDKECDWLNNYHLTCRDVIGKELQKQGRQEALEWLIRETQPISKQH

Turning to `COC(=O)[C@H](CC(C)C)NC(=O)[C@@H]1CCCN1C(=O)[C@@H](O)[C@H](N)CC(C)C`, the outcome in the series on HEK-293T, in the series on MV4-11 [2], in the series on OCI-AML2 [5], with THP-1 [6], with OCI-AML2 [8] and with MV4-11 [12] was Active. The result with RAW264.7, in the series with OCI-AML2 [3], in the series on THP-1 [4], in the series with THP-1 [9] and with BMDM was inactive. Moreover, in series [1], the Retention_time worked out at 2.82 min. The inhibition against Xaa-Pro aminopeptidase 1 was 74%; in series [7] it was 60%. Further, the IC50 in the series on MV4-11 [10] is 0.27 µM; with MV4-11 [11] it was above 20 µM.
For the compound `COC(=O)[C@@H]1CCCN1C(=O)[C@@H](O)[C@H](N)CC(C)C`, the outcome in the series with HEK-293T, in the series with MV4-11 [2], in the series on OCI-AML2 [5], in the series with THP-1 [6], in the series with OCI-AML2 [8] and in the series with MV4-11 [12] was Active. In addition, the outcome with RAW264.7, in the series with OCI-AML2 [3], with THP-1 [4], in the series with THP-1 [9] and with BMDM was inactive. Also, the results for the inhibition (at Xaa-Pro aminopeptidase 1; in [7]) were 96% and 48%, respectively. The half-inhibitory concentration (IC50) is 2.2 µM in the series on MV4-11 [10] and above 100 µM in the series with MV4-11 [11].
